Assay results taken from ChEMBL document CHEMBL4350968, “Structure Guided Design, Synthesis, and Biological Evaluation of Novel Benzosuberene Analogues as Inhibitors of Tubulin Polymerization” (J Med Chem, 2019).
The source made the active and inactive calls. No cut-off for these calls is given here.

Legend:
NCI-H460 = experiment: Cytotoxicity against human NCI-H460 cells assessed as growth inhibition measured after 48 hrs by SRB assay; format: functional; settings: NCI-H460, 48 h
Tubulin = Tubulin (Bos taurus, UniProt Q6B856+Q862L2+Q862F3); experiment: Inhibition of bovine brain tubulin polymerization preincubated for 15 mins followed by GTP addition and measured for 20 mins by turbidimetry-based spectrophotometric method
Procedure, shortened: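 Mixtures held 10 µM purified bovine brain tubulin, 0.8 M monosodium glutamate pH 6.6, 4% DMSO and varied compound concentrations. These were preincubated 15 min at 30 °C without GTP, then chilled to 0 °C, and GTP was added to 0.4 mM final. Temperature was raised to 30 °C and turbidity followed at 350 nm for 20 min.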

SK-OV-3 = experiment: Cytotoxicity against human SKOV3 cells assessed as growth inhibition measured after 48 hrs by SRB assay; format: functional; settings: SK-OV-3, 48 h
DU-145 = experiment: Cytotoxicity against human DU145 cells assessed as growth inhibition measured after 48 hrs by SRB assay; format: functional; settings: DU-145, 48 h
[1] = Toxicity in Copenhagen rat xenografted with human PC3 cells harboring DAB2IP-luc at 80 mg/kg, ip measured after 4 to 24 hrs; format: organism-based; settings: in vivo
[2] = Toxicity in Copenhagen rat xenografted with human PC3 cells harboring DAB2IP-luc at 40 mg/kg, ip measured after 48 hrs; format: organism-based; settings: in vivo
PC-3 [3] = experiment: (§1) Induction of vascular damage in human PC3 cells harboring DAB2IP-luc xenografted in Copenhagen rat assessed as reduction in light emission at 80 mg/kg, ip measured after 4 to 24 hrs by Bioluminescence imaging analysis; format: functional, organism-based
Procedure, shortened: (§2)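 Male Copenhagen rats (about 6 weeks old, 100-120 g) were implanted s.c. in the right thigh with 5 X 10⁵ PC3-DAB2IP-luc cells in 30% Matrigel. Tumors were at least 1 cm in diameter before treatment. Prodrug in saline (25 mg/mL) was given IP, one rat per regimen. Under isoflurane, 120 mg/kg D-luciferin was injected s.c. fresh at baseline, 4 h and 24 h. Tumor ROI light emission was followed over about 30 min.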

PC-3 [4] = experiment: Induction of vascular damage in human PC3 cells harboring DAB2IP-luc xenografted in Copenhagen rat assessed as reduction in light emission at 40 mg/kg, ip measured after 24 to 48 hrs by Bioluminescence imaging analysis; format: functional, organism-based; procedure, shortened: as §2
PC-3 [5] = experiment: Induction of vascular damage in human PC3 cells harboring DAB2IP-luc xenografted in Copenhagen rat assessed as reduction in light emission at 40 mg/kg, ip measured after 4 hrs by Bioluminescence imaging analysis; format: functional, organism-based; procedure, shortened: as §2
PC-3 [6] = experiment: as §1, with “10” for “80”, “ip administered 24 hrs prior to 40 mg/kg, ip dosing for 4 hrs followed by CA4P dosing at 30 mg/kg, ip and” for “ip”, “bioluminescence” for “Bioluminescence”; format: functional, organism-based; procedure, shortened: as §2
PC-3 [7] = experiment: Induction of vascular damage in human PC3 cells harboring DAB2IP-luc xenografted in Copenhagen rat assessed as reduction in light emission at 10 mg/kg, ip administered 6 hrs prior to 40 mg/kg, ip dosing and measured after 24 hrs by bioluminescence imaging analysis; format: functional, organism-based; procedure, shortened: as §2
PC-3 [8] = experiment: Induction of vascular damage in human PC3 cells harboring DAB2IP-luc xenografted in Copenhagen rat assessed as reduction in light emission at 10 mg/kg, ip administered 6 hrs prior to 40 mg/kg, ip dosing and measured after 4 hrs by bioluminescence imaging analysis relative to control; format: functional; parameters: scale not given: the % may be the effect or the level left; procedure, shortened: as §2
PC-3 [9] = experiment: Induction of vascular damage in human PC3 cells harboring DAB2IP-luc xenografted in Copenhagen rat assessed as reduction in light emission at 10 mg/kg, ip measured after 4 to 24 hrs by Bioluminescence imaging analysis; format: functional, organism-based; procedure, shortened: as §2
Tubulin (Homo sapiens) [10] = target: T1, Tubulin (Homo sapiens) (UniProt P68371+Q9H4B7+P0DPH7+P68366+Q13509+Q71U36+P04350+Q3ZCM7+P07437+P68363+Q9BQE3+Q6PEY2+Q13885+Q9BVA1+Q9BUF5); experiment: Inhibition of [3H]colchicine binding to tubulin (unknown origin) at 5 uM measured after 10 mins by beckman scintillation counting method relative to control; format: protein-complex assay
Procedure, shortened: (§3)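 Each 0.1 mL mix held 1.0 µM tubulin, 5.0 µM [3H]colchicine, 5% DMSO and compound at 1.0 or 5.0 µM. Stabilising components were 1.0 M monosodium glutamate pH 6.6, 0.5 mg/mL BSA, 0.1 M glucose-1-phosphate, 1.0 mM MgCl2 and 1.0 mM GTP. After 10 min at 37 °C, reactions were stopped with ice-cold water and filtered on DEAE-cellulose. Bound label was counted and percent inhibition taken versus no-inhibitor samples, correcting for filter binding without tubulin.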

Tubulin (Homo sapiens) [11] = target: T1, Tubulin (Homo sapiens); experiment: Inhibition of [3H]colchicine binding to tubulin (unknown origin) measured after 10 mins by beckman scintillation counting method relative to control; format: protein-complex assay
Procedure, shortened: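 The 0.1 mL mix held 1.0 µM tubulin, 5.0 µM [3H]colchicine, 5% DMSO and compound at 1.0 or 5.0 µM. It also held 1.0 M monosodium glutamate (pH 6.6), 0.5 mg/mL BSA, 0.1 M glucose-1-phosphate, 1.0 mM MgCl2 and 1.0 mM GTP. After 10 min at 37 °C the reaction was stopped on ice, the mix filtered through DEAE-cellulose and counted. Percent inhibition was taken against the no-inhibitor control, corrected for label bound without tubulin.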

Tubulin (Homo sapiens) [12] = target: T1, Tubulin (Homo sapiens); experiment: Inhibition of [3H]colchicine binding to tubulin (unknown origin) at 0.5 uM measured after 10 mins by beckman scintillation counting method relative to control; format: protein-complex assay
Tubulin (Homo sapiens) [13] = target: T1, Tubulin (Homo sapiens); experiment: Inhibition of [3H]colchicine binding to tubulin (unknown origin) at 1 uM measured after 10 mins by beckman scintillation counting method relative to control; format: protein-complex assay; procedure, shortened: as §3

Row | SMILES | GI50 (NCI-H460) [nM] | IC50 (Tubulin) [µM] | GI50 (SK-OV-3) [nM] | GI50 (DU-145) [nM] | inhibition (Tubulin (Homo sapiens) [10]) [%] | also measured
1 | COc1ccc2c(c1O)CCCCC2(O)c1cc(OC)c(OC)c(OC)c1 (stereo not given) | 173 | > 20 | 394 | 33 |  | 
2 | COc1cc(C2=CC=CCc3c2ccc(OC)c3OP(=O)([O-])[O-])cc(OC)c1OC.[Na+].[Na+] | 29.1 | 16 |  |  | 45 | Activity [1]: Non-Toxic; Activity [2]: Non-Toxic; Activity (PC-3 [3]): inactive; Activity (PC-3 [4]): inactive; Activity (PC-3 [5]): Active; Activity (PC-3 [6]): Active; Activity (PC-3 [7]): inactive; Activity (PC-3 [8]): 95%; Activity (PC-3 [9]): inactive
3 | COc1ccc2c(c1C#N)CCC=C2c1cc(OC)c(OC)c(OC)c1 | 60.5 | 0.37 | 38.4 | 25.2 | 73 | 
4 | COc1ccc2c(c1C#N)CCCC=C2c1cc(OC)c(OC)c(OC)c1 | 434 | 1.1 | 64.8 | 860 | 62 | 
5 | COc1ccc(/C=C\c2cc(OC)c(OC)c(OC)c2)cc1O [COMBRETASTATIN A4] | 2.23 |  | 4.55 | 3.27 |  | 
6 | COc1ccc2c(c1O)CCC(NC(C)=O)C=C2c1cc(OC)c(OC)c(OC)c1 (stereo not given) | 334 |  |  | 1200 | 0.4 | 
7 | COc1ccc2c(c1C=O)CCCC=C2c1cc(OC)c(OC)c(OC)c1 | 84.7 | 3.2 | 57.2 | 40.2 | 61 | 
8 | COc1ccc2c(c1O)CCCC(Br)=C2c1cc(OC)c(OC)c(OC)c1 | 35.3 | 0.39 | 22.1 | 36.2 | 88 | 
9 | COCCOCCOc1c(OC)ccc2c1CCCC=C2c1cc(OC)c(OC)c(OC)c1 | 1900 | > 20 | 6520 | 5660 |  | 
10 | COc1ccc2c(c1O)CCCC(=O)C2(O)c1cc(OC)c(OC)c(OC)c1 (stereo not given) | 47.6 | 1.2 | 31.4 | 141 | 72 | 
11 | COc1ccc(/C=C\c2cc(OC)c(OC)c(OC)c2)cc1OP(=O)(O)O [FOSBRETABULIN DISODIUM] | 1.94 |  | 1.19 | 3.23 |  | 
12 | COc1cc(C2(O)C=CCCc3c2ccc(OC)c3OC)cc(OC)c1OC (stereo not given) | 70500 | > 20 | 27200 | 26000 | 0 | 
13 | COc1cc(C2CCc3c(ccc(OC)c3OC)C(=O)C2)cc(OC)c1OC (stereo not given) | 2000 | > 20 | 5770 | 4450 | 0 | 
14 | CC(=O)O[C@H]1C(=O)[C@@]2(C)[C@H]([C@H](OC(=O)c3ccccc3)[C@]3(O)C[C@H](OC(=O)[C@H](O)[C@@H](NC(=O)c4ccccc4)c4ccccc4)C(C)=C1C3(C)C)[C@]1(OC(C)=O)CO[C@@H]1C[C@@H]2O [PACLITAXEL] | 1.76 |  | 1.34 | 1.47 |  | inhibition (Tubulin (Homo sapiens) [11]): inactive
15 | CCOC(=O)c1c(OC)ccc2c1CCCC=C2c1cc(OC)c(OC)c(OC)c1 | 353 | 1 | 299 | 631 | 47 | 
16 | COc1ccc2c(c1O)CC=CC=C2c1cc(OC)c(OC)c(OC)c1 | 58.1 | 0.48 |  |  | 95 | inhibition (Tubulin (Homo sapiens) [12]): 68%
17 | COc1cc(C2=CCCCc3c2ccc(OC)c3OCCO)cc(OC)c1OC | 855 | > 20 | 3220 | 3760 |  | 
18 | COc1ccc2c(c1O)CCCC=C2c1cc(OC)c(OC)c(OC)c1 |  | 0.85 |  |  | 95 | inhibition (Tubulin (Homo sapiens) [13]): 73%
19 | COc1ccc2c(c1O)CCCC(O)C2(O)c1cc(OC)c(OC)c(OC)c1 (stereo not given) | 3860 | > 20 | 3030 | 4040 | 0 | 
20 | COc1ccc2c(c1C)CCCC(Br)=C2c1cc(OC)c(OC)c(OC)c1 | 449 | 4.9 | 312 | 423 |  | inhibition (Tubulin (Homo sapiens) [13]): 35%
21 | COc1ccc2c(c1CO)CCCC=C2c1cc(OC)c(OC)c(OC)c1 | 62.8 | 0.63 |  |  | 76 | 
22 | COc1cc(C2=CC(O)CCc3c2ccc(OC)c3OC)cc(OC)c1OC (stereo not given) | 432 | 3.8 | 263 | 439 | 28 | 
23 | COc1cccc2c1C(=O)c1c(O)c3c(c(O)c1C2=O)C[C@@](O)(C(=O)CO)C[C@@H]3O[C@H]1C[C@H](N)[C@H](O)[C@H](C)O1 [DOXORUBICIN] | 123 |  | 78.9 | 134 |  | 
